From ChEMBL document CHEMBL3808274, “Discovery and characterization of a novel series of N-phenylsulfonyl-1H-pyrrole picolinamides as positive allosteric modulators of the metabotropic glutamate receptor 4 (mGlu4)” (Bioorg Med Chem Lett, 2016)

Experiments:
[1] = target: T1, Metabotropic glutamate receptor 4 (Homo sapiens, UniProt Q14833); assay: Positive allosteric modulation of human mGlu4 receptor assessed as increase in glutamate-induced calcium mobilization at 30 uM relative to PHCCC; type: functional
T1 sequence (Q14833 whole entry): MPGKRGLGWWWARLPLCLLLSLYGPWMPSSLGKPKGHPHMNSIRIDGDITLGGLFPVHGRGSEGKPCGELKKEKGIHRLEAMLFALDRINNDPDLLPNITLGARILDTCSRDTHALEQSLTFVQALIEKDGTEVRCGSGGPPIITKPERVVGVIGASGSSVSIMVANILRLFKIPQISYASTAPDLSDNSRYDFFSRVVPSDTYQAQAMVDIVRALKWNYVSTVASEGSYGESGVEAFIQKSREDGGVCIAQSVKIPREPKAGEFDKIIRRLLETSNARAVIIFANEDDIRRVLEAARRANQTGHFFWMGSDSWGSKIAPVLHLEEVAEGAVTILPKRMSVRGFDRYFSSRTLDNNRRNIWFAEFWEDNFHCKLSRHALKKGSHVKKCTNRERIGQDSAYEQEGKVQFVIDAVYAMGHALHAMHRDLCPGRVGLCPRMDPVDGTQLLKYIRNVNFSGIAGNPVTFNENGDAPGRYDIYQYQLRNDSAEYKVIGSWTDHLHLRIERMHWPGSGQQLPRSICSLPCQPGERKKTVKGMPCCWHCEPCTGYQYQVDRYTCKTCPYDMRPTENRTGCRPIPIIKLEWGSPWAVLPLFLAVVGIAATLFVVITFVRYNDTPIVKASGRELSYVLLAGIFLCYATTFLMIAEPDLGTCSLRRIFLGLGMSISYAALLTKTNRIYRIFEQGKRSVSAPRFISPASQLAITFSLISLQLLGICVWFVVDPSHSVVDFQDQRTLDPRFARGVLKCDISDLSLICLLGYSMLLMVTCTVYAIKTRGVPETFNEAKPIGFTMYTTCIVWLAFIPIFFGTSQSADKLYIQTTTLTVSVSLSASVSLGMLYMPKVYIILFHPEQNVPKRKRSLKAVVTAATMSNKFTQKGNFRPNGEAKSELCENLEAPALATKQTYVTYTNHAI
Procedure, shortened: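 Calcium mobilization assay at human mGlu4; response amplitude with 30 µM test compound normalized to the standard PHCCC and expressed as %GluMax.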

[2] = target: T1, Metabotropic glutamate receptor 4; assay: Positive allosteric modulation of human mGlu4 receptor assessed as increase in glutamate-induced calcium mobilization; type: functional
Procedure, shortened: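 Calcium mobilization assay in cells expressing human mGlu4; potentiation of the glutamate response measured; EC50 values are the average of n = 3.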

Plasma = assay: Fraction unbound in rat plasma by equilibrium dialysis method; type: ADME, cell-free
Procedure, shortened: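 Protein binding in rat plasma measured by equilibrium dialysis; fraction unbound (Fu) reported.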

[3] = Ratio of systemic plasma concentration to hepatic portal vein plasma concentration in rat at 10 mg/kg, po; type: ADME, organism-based; conditions: in vivo
Procedure, shortened: (§1)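 Rats dosed orally at 10 mg/kg, with vehicle or co-dosed with the pan-irreversible P450 inhibitor 1-aminobenzotriazole (ABT); samples taken at 1 h from systemic plasma, hepatic portal vein plasma and brain. Brain:plasma and systemic:HPV ratios are calculated from these concentrations.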

[4] = Drug level in rat brain at 10 mg/kg, po incubated for 1 hr; type: ADME, organism-based; conditions: read-out: Drug uptake; procedure, shortened: as §1
[5] = Systemic plasma concentration in rat at 10 mg/kg, po incubated for 1 hr; type: ADME, organism-based
Procedure, shortened: (§2)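 Rats dosed orally at 10 mg/kg, either with vehicle or co-dosed with 1-aminobenzotriazole (ABT), a pan-irreversible cytochrome P450 inhibitor. At 1 h post-dose, systemic plasma, hepatic portal vein plasma and brain were sampled. Drug concentrations were measured in each matrix, and brain:plasma ratios were derived from these levels.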

[6] = Plasma clearance in rat at 1 mg/kg, iv; type: ADME, organism-based
Procedure, shortened: (§3)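 Rat IV dosing at 1 mg/kg; plasma PK parameters (clearance, half-life, MRT, Vss, AUC) derived from plasma concentration-time profile.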

[7] = Systemic plasma concentration in rat at 10 mg/kg, po coadministered with panirreversible P450 inhibitor ABT incubated for 1 hr; type: ADME, organism-based; procedure, shortened: as §2
[8] = Plasma concentration in rat hepatic portal vein at 10 mg/kg, po coadministered with panirreversible P450 inhibitor ABT incubated for 1 hr; type: ADME, organism-based; procedure, shortened: as §1
[9] = AUC in rat at 1 mg/kg, iv; type: ADME, organism-based; conditions: in vivo; procedure, shortened: as §3
[10] = Drug level in rat brain at 10 mg/kg, po coadministered with panirreversible P450 inhibitor ABT incubated for 1 hr; type: ADME, organism-based; conditions: read-out: Drug uptake; procedure, shortened: as §1
[11] = Mean residence time in rat at 1 mg/kg, iv; type: ADME, organism-based; conditions: in vivo; procedure, shortened: as §3
[12] = Ratio of systemic plasma concentration to hepatic portal vein plasma concentration in rat at 10 mg/kg, po coadministered with panirreversible P450 inhibitor ABT; type: ADME, organism-based; conditions: in vivo; procedure, shortened: as §1
[13] = Half life in rat at 1 mg/kg, iv; type: ADME, organism-based; conditions: in vivo; procedure, shortened: as §3
[14] = Volume of distribution at steady state in rat at 1 mg/kg, iv; type: ADME, organism-based; conditions: in vivo, read-out: Vdss; procedure, shortened: as §3
[15] = Plasma concentration in rat hepatic portal vein at 10 mg/kg, po incubated for 1 hr; type: ADME, organism-based; procedure, shortened: as §1
[16] = Ratio of drug level in rat brain to plasma at 10 mg/kg, po incubated for 1 hr; type: ADME, organism-based; conditions: read-out: BPR; procedure, shortened: as §1
[17] = Ratio of drug level in rat brain to plasma at 10 mg/kg, po coadministered with panirreversible P450 inhibitor ABT incubated for 1 hr; type: ADME, organism-based; conditions: read-out: BPR; procedure, shortened: as §2

Row | SMILES | %max [1] | EC50 [2] | other results
1 | O=C(Nc1ccn(S(=O)(=O)Cc2ccc(F)cc2Cl)c1)c1ccccn1 | 122% | 84 nM | –
2 | Cc1nc(NC(=O)c2ccccn2)sc1S(=O)(=O)Cc1c(F)cccc1F | 99.3% | 295 nM | –
3 | O=C(Nc1ccn(S(=O)(=O)Cc2ccccc2Cl)c1)c1ccccn1 | 119% | 174 nM | –
4 | O=C(Nc1ccn(S(=O)(=O)Cc2ccccc2F)c1)c1ccccn1 | 117% | 251 nM | –
5 | Cc1cc(S(=O)(=O)n2ccc(NC(=O)c3ccccn3)c2)ccc1Cl | 72.2% | 163 nM | Ratio [3]: < 0.01; concentration at 1 h [4]: 8.1 ng/g; concentration at 1 h [5]: 7.4 ng/mL; clearance [6]: 86.8 mL/min/kg; concentration at 1 h [7]: 198 ng/mL; concentration at 1 h [8]: 764 ng/mL; AUC [9]: 192 ng·h/mL; concentration at 1 h [10]: 176 ng/g; MRT [11]: 1.41 h; Fu (Plasma): 0.004; Ratio [12]: 0.26; half-life [13]: 2.78 h; Vd [14]: 7.4 L/kg; concentration at 1 h [15]: 731 ng/mL; Kp at 1 h [16]: 1; Kp at 1 h [17]: 1
6 | Cc1cc(S(=O)(=O)n2ccc(NC(=O)c3ccccn3)c2)ccc1F | 98.9% | 268 nM | –
7 | CCc1nc(NC(=O)c2ccccn2)sc1S(=O)(=O)Cc1c(F)cccc1F | 109% | 150 nM | –
8 | O=C(Nc1ccn(S(=O)(=O)Cc2ccc(C(F)(F)F)cc2)c1)c1ccccn1 | 88.7% | 188 nM | –
9 | O=C(Nc1ccn(S(=O)(=O)c2ccc(C(F)(F)F)cc2)c1)c1ccccn1 | 35.6% | 739 nM | –
10 | O=C(Nc1cnn(S(=O)(=O)c2ccc(C(F)(F)F)cc2)c1)c1ccccn1 | 35.3% | 242 nM | –
11 | Cc1ccc(S(=O)(=O)n2ccc(NC(=O)c3ccccn3)c2)cc1C | 80.3% | 62 nM | clearance [6]: 37.2 mL/min/kg; AUC [9]: 448 ng·h/mL; MRT [11]: 2.48 h; Fu (Plasma): 0.012; half-life [13]: 4.2 h; Vd [14]: 5.5 L/kg
12 | O=C(Nc1ccn(S(=O)(=O)c2ccc(F)cc2)c1)c1ccccn1 | 78.8% | 740 nM | –
13 | O=C(Nc1ncc(S(=O)(=O)Cc2ccc(Cl)cc2F)s1)c1ccccn1 | 35.1% | 83 nM | –
14 | O=C(Nc1ccn(S(=O)(=O)Cc2cccc(F)c2)c1)c1ccccn1 | 98.6% | 572 nM | –
15 | CC(c1ccccc1)S(=O)(=O)n1ccc(NC(=O)c2ccccn2)c1 (stereo not drawn) | 59.6% | 2970 nM | –
16 | Cc1nc(NC(=O)c2ccccn2)sc1S(=O)(=O)Cc1ccccc1Cl | 94.8% | 448 nM | –
17 | O=C(Nc1ccn(S(=O)(=O)Cc2ccc(Cl)cc2)c1)c1ccccn1 | 140% | 398 nM | –
18 | CCc1nc(NC(=O)c2ccccn2)sc1S(=O)(=O)Cc1ccc(Cl)cc1F | 120% | 217 nM | –

Further lines, with some results ahead:

Row | %max [1] | EC50 [2] | SMILES | other results
19 | 30.6% | 189 nM | O=C(Nc1ncc(S(=O)(=O)Cc2ccccc2Cl)s1)c1ccccn1 | –
20 | 112% | 4140 nM | Cc1nc(NC(=O)c2ccccn2)sc1S(=O)(=O)Cc1ccc(Cl)cc1F | –
21 | 88.8% | 122 nM | Cc1ccc(S(=O)(=O)n2ccc(NC(=O)c3ccccn3)c2)cc1 | Fu (Plasma): 0.009
22 | 112% | 4180 nM | Cc1cccc(CS(=O)(=O)n2ccc(NC(=O)c3ccccn3)c2)c1 | –
23 | 109% | 190 nM | O=C(Nc1ccn(S(=O)(=O)Cc2ccc(F)cc2F)c1)c1ccccn1 | –
24 | 84.8% | 104 nM | Cc1cccc(S(=O)(=O)n2ccc(NC(=O)c3ccccn3)c2)c1 | Fu (Plasma): 0.001
25 | 93.5% | 547 nM | Cc1nc(NC(=O)c2ccccn2)sc1S(=O)(=O)Cc1ccc(F)cc1F | –
26 | 103% | 1240 nM | O=C(Nc1ccn(S(=O)(=O)c2ccc(Cl)cc2)c1)c1ccccn1 | Fu (Plasma): 0.004
27 | 33.5% | > 30000 nM | O=C(Nc1ccn(S(=O)(=O)C(F)(F)c2ccccc2F)c1)c1ccccn1 | –
28 | 83% | 344 nM | O=C(Nc1ccn(S(=O)(=O)c2ccc(Cl)cn2)c1)c1ccccn1 | –
29 | 92.9% | 148 nM | Cc1ccc(S(=O)(=O)n2cc(NC(=O)c3ccccn3)cn2)cc1C | Fu (Plasma): 0.005
30 | 72.9% | 440 nM | O=C(Nc1ccn(S(=O)(=O)c2ccc(Cl)nc2)c1)c1ccccn1 | –
31 | 71% | 1020 nM | O=C(Nc1ccn(S(=O)(=O)C(F)c2ccccc2F)c1)c1ccccn1 (stereo not drawn) | –
